An excerpt weighted towards active compounds, which were near 3% of everything screened.
CHRM4 agonist: agonists of human muscarinic M4 receptor (CHRM4); P08173; CHO-K1 hM4/Gqi5, Fluo-8 calcium fluorescence; vehicle 0%, full acetylcholine response 100%; activation, % at 3 µM; 360,000 tested, 0.14% active;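 active means activation above the run mean over all test wells plus 3 SD, cut at about 32% in these data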;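 further: peak over basal fluorescence ratio per well then scaled between controls; 0% = DMSO wells and 100% = acetylcholine at EC100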
Target sequence (P08173 whole entry, looked up): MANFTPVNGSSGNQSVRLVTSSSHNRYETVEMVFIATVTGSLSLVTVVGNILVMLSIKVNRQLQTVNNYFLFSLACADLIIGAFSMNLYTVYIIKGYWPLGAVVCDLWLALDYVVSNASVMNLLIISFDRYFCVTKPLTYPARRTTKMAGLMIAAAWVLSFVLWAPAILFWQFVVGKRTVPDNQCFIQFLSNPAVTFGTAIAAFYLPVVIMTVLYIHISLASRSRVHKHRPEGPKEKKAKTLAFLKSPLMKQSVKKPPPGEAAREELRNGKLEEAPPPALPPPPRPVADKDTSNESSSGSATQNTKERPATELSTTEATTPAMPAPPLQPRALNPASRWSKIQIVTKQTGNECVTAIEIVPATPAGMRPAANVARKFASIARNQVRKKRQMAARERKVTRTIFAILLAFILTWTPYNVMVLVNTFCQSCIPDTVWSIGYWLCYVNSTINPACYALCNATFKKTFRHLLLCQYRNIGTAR
TAAR1 antagonist: antagonists of human TAAR1; CHO RD-HGA16 TAAR1, Fluo-8 calcium fluorescence, antagonist; Q96RJ0; 360,000 tested, 1.5% active; inhibition, % at 3 µM;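 active means inhibition above a per-plate cutoff, the mean inhibition of test compounds on that plate plus 3 SD, cut at about 49% in these data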;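 further: 0% = DMSO plus EC80 beta-PEA response and 100% = DMSO alone without agonist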
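Test system – hTAAR1-expressing CHO RD-HGA16 cells, Gα16-coupled · Reagent – β-PEA at EC80 concentration, post-compound challenge · Compound dosing – 3 µM, single point · Timing – 140 s kinetic read after compound, 140 s after agonist · Detection – Fluo-8 intracellular calcium dye fluorescence, real-time kinetic reads · Control set – DMSO and EC80 PEA controls · Repeats – n of 1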
CHRM4 PAM: positive allosteric modulators of human muscarinic M4 receptor; 360,000 tested, 0.4% active; P08173; activation, % at 3 µM; CHO-K1 hM4/Gqi5, Fluo-8 calcium fluorescence, ACh EC20; 0% = ACh EC20, 100% = maximal ACh;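 active means activation above its plate's cutoff, the mean activation of sample wells plus 3 SD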
M4 antag: antagonists of human muscarinic M4 receptor (CHRM4); CHO-hM4 cells, ACh EC80, Fluo-8 calcium fluorescence; inhibition, % at 3 µM; 360,000 tested, 0.73% active; AID 624125;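 active means inhibition above its plate's cutoff, the mean inhibition of sample wells plus 3 SD, cut at about 27% in these data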;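 further: 0% = acetylcholine EC80 with DMSO and 100% = DMSO without agonist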
TAAR1 ag: agonists of human TAAR1; 360,000 tested, 0.99% active; activation, % at 3 µM; Q96RJ0; CHO RD-HGA16 TAAR1, Fluo-8 calcium fluorescence; vehicle wells 0%, saturating PEA agonist 100%;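 active means activation above the mean activation of all test compounds in the run plus 3 SD, cut at about 38% in these data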
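Assay system: CHO-derived RD-HGA16 cells with stable Gα16 and human TAAR1; timing: 17-24 h seeding, 75 min 37 °C dye, 30 min RT; read-out: % activation from peak over basal fluorescence ratio, DMSO-to-PEA scaled; measured by: kinetic Fluo-8 calcium fluorescence; benchmarks: low control DMSO, high control PEA (EC100); doses: 3 µM single concentration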
TAAR1 ag conf: human TAAR1 agonism, confirmed. activation, % at 3 µM. CHO RD-HGA16 TAAR1, Fluo-8 calcium fluorescence; scaled: DMSO 0%, maximal phenethylamine 100%. shares compounds with TAAR1 ag. 2,400 tested, 82% active. AID 651783;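 active means activation above a cutoff set at the run's mean compound activation plus 3 SD, cut at about 39% in these data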
Ga16 ag counter: nonselective agonism, TAAR1 counter-screen; AID 651787; activation, % at 3 µM; 2,400 tested, 50% active; CHO-Ga16 parental, Fluo-8 calcium fluorescence; normalized to maximal ATP response, DMSO zero; shares compounds with TAAR1 ag;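 active means activation above the run cutoff, the mean activation over all tested wells plus 3 SD, cut at about 12% in these data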;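 further: 0% = DMSO wells and 100% = maximal ATP response on the peak over basal ratio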
TAAR1 desensitize: human TAAR1 agonist that also desensitizes the receptor | 2,400 tested, 46% active | inhibition, % at 3 µM | shares compounds with TAAR1 ag | CHO RD-HGA16 hTAAR1, Fluo-8 calcium, beta-PEA response inhibition;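 active means inhibition above the run cutoff, the mean inhibition of all test compounds plus 3 SD, cut at about 49% in these data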;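 further: beta-PEA stimulus applied at its EC80; loss of beta-PEA calcium signal after compound pretreatment read as receptor desensitization; 0% = DMSO with beta-PEA at EC80 and 100% = DMSO alone without agonist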
Ga16 antag count: nonselective Ga16 antagonism, counter-screen | CHO-Ga16 ATP-induced calcium, Fluo-8 fluorescence | shares compounds with TAAR1 ag | AID 651952 | 2,400 tested, 39% active | inhibition, % at 3 µM;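 active means inhibition above the plate's mean compound inhibition plus 3 SD, computed per plate, cut at about 22% in these data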;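 further: 0% = EC80 ATP with DMSO and 100% = DMSO wells without ATP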
Active calls of the source: *; . = no result given.

SMILES	CHRM4 agonist	TAAR1 antagonist	CHRM4 PAM	M4 antag	TAAR1 ag	TAAR1 ag conf	Ga16 ag counter	TAAR1 desensitize	Ga16 antag count
CCCCNc1c(-c2ccc(OC)c(SC3CCCCC3)c2)nc2ccc(Cl)cn12	0	39	-1	-4	9	.	.	.	.
Cc1cc(=O)oc2cc(OCc3c(F)cccc3Cl)ccc12	.	-28	.	.	0	.	.	.	.
Cc1cccc(NS(=O)(=O)c2ccc(C3CCCCC3)cc2)c1	2	55*	-2	16	59*	38*	8	48	37*
CN1C(c2ccccc2)CC(C)(O)CC1c1ccccc1 (stereo unspecified)	.	-13	.	.	0	.	.	.	.
CCCNC(=O)c1cc(C2CCCN(S(=O)(=O)c3cccs3)C2)on1 (stereo unspecified)	4	5	-7	-2	1	.	.	.	.
COC(=O)N1C[C@H](OCc2ccc3c(c2)OCO3)[C@H]2C[C@@H]1c1ccccc1O2	.	-39	.	.	-2	.	.	.	.
Cc1ccccc1C(=O)N[C@@H](Cc1cccnc1)C(=O)N1CCC[C@H]1C(=O)NCCc1ccccc1Cl	.	48	.	.	41*	84*	19*	84*	4
CCOC(=O)CC1(Cc2ccccc2)Oc2ccccc2O1	.	-42	.	.	1	.	.	.	.
OC(c1cc(C(F)(F)F)nc2c(C(F)(F)F)cccc12)C1CCCCN1 (stereo unspecified)	15	50*	0	4	67*	68*	44*	60*	54*
Cc1ccc(C(=O)NNC(=S)NC(=O)c2ccccc2)cc1	130*	106*	-68	28*	167*	136*	92*	93*	79*
CCOCCCNc1ccc(N2C(=O)C3CCCCC3C2=O)cc1[N+](=O)[O-] (stereo unspecified)	0	-5	-5	-5	44*	5	4	5	11
COc1cc(OC)cc(C(=O)NCC2CCN(C(=O)C(=O)c3cc4ccccc4o3)CC2)c1	.	-23	.	.	0	.	.	.	.
C[C@H]1CN([C@@H](C)CO)S(=O)(=O)c2ccc(Br)cc2O[C@H]1CN(C)C(=O)c1cccnc1	0	4	2	4	1	.	.	.	.
O=C1C=CC(n2cc(F)c(=O)[nH]c2=O)O1 (stereo unspecified)	0	-17	2	-9	0	.	.	.	.
O=Cc1ccc(-n2cccn2)cc1	0	65*	2	-6	323*	0	3	3	4
COC(=O)C1=CN(c2ccc(F)cc2)C(N)=C(C#N)C1c1cccc(OC)c1OC (stereo unspecified)	5	6	1	-34	2	.	.	.	.
CC(C)(C)S(=O)(=O)N1C[C@H]2C(=C(CCO)C[C@H]3C(=O)N(c4ccccc4)C(=O)[C@H]32)[C@@H]1CCO	.	-15	.	.	1	.	.	.	.
CCOC(=O)C1=C(N)n2c(s/c(=C/c3ccco3)c2=O)=C(C(=O)OC)C1c1ccco1 (stereo unspecified)	2	33	-1	2	68*	72*	30*	51*	40*
CCN(CC)c1ccc(NC(=O)Nc2ccc(C(C)=O)cc2)cc1	9	32	-9	6	20	.	.	.	.
Cn1cnc(S(=O)(=O)N2CCCC(c3cc(C(=O)Nc4ccc(F)c(Cl)c4)no3)C2)c1 (stereo unspecified)	7	15	3	-11	4	.	.	.	.
Cc1ccccc1CN1[C@@H](C)[C@H](c2ccccc2)Oc2cccc(N3CCCC(C)C3)c2S1(=O)=O (stereo partly specified)	.	-21	.	.	1	.	.	.	.
CC1(c2ccc(OC(F)F)cc2)NC(=O)N(CC(=O)Nc2ccc3c(c2)OCO3)C1=O (stereo unspecified)	32*	51*	3	8	110*	107*	73*	87*	62*
C[C@@H]1CN(c2ccc(N3CCNC[C@@H]3C)cc2C#N)C[C@H](C)O1	.	-28	.	.	2	.	.	.	.
O=C(CCCCCn1c(=S)[nH]c2ccc(Br)cc2c1=O)NCC1CCCO1 (stereo unspecified)	1	38	3	3	12	.	.	.	.
CC1=C(C(=O)N(C)C)CC(CC(=O)NCCc2ccccn2)C(=O)N1CCCN1CCCC1=O (stereo unspecified)	0	-9	4	-2	49*	44*	0	6	10
SMILES	CHRM4 agonist	TAAR1 antagonist	CHRM4 PAM	M4 antag	TAAR1 ag	TAAR1 ag conf	Ga16 ag counter	TAAR1 desensitize	Ga16 antag count
O=C(Nc1ccccc1)Nc1nnc([C@H]2C[C@H](O)[C@@H](CO)O2)s1	1	1	-1	7	44*	57*	1	43	11
Cc1ccc(-n2c(SCC(N)=O)nnc2-c2ccc(S(=O)(=O)N3CCCCC3)cc2)c(C)c1	12	13	-36	99*	38*	29	16*	32	34*
CC(C)[C@H](NS(=O)(=O)c1ccc(F)cc1F)C(=O)N1CCC[C@H]1C(=O)NCc1ccccc1	.	-24	.	.	1	.	.	.	.
CCCOc1ccc(-c2c(C(=O)N/N=C/c3ccncc3)nnn2-c2nonc2N)cc1	5	18	0	0	47*	30	12*	24	20
CCOC(=O)Cc1nnc(NC(=O)CSc2ccc(C)cc2)s1	1	8	14	1	69*	58*	27*	7	-2
COc1ccc2oc(C(=O)OCC(=O)NCc3ccccc3OC)c(C)c2c1	1	91*	18	-22	70*	23	5	52*	15
Nc1cc(=O)[nH]c(SCC(=O)N2CCc3ccccc3C2)n1	0	75*	-7	16	80*	89*	5	43	7
CC(Cc1cccs1)NC(=O)Nc1ccc(F)cc1 (stereo unspecified)	2	-3	-3	-1	49*	82*	2	21	1
O=C(CSc1nc2[nH]ncc2c(=O)[nH]1)NCc1ccccc1	1	-4	24	-3	-1	.	.	.	.
O=C(c1ccc2c(c1)OCO2)C1CCCN(Cc2cccc(C(F)(F)F)c2)C1 (stereo unspecified)	-2	-31	-14	15	-1	.	.	.	.
COc1ccc([C@H]2N[C@]3(CCCN(Cc4ccc(C(F)(F)F)cc4)C3=O)[C@H]3C(=O)N(C)C(=O)[C@@H]23)cc1	2	-6	1	1	-1	.	.	.	.
